Reference: ChEMBL document CHEMBL1136799, “Design and synthesis of pyrrolidine-5,5'-trans-lactams (5-oxo-hexahydropyrrolo[3,2-b]pyrroles) as novel mechanism-based inhibitors of human cytomegalovirus protease. 4. Antiviral activity and plasma stability” (J Med Chem, 2003)

Columns and labels:
[1] = Compound was tested for its stability in human plasma; format: ADME, organism-based
[2] = target: T1, Capsid scaffolding protein (Human cytomegalovirus (strain AD169) (HHV-5) (Human herpesvirus 5), UniProt P16753); assay: Potency against human cytomegalovirus protease in HCMV pNA assay; design: species or system Human herpesvirus 5 strain AD169
T1 sequence (P16753 whole entry): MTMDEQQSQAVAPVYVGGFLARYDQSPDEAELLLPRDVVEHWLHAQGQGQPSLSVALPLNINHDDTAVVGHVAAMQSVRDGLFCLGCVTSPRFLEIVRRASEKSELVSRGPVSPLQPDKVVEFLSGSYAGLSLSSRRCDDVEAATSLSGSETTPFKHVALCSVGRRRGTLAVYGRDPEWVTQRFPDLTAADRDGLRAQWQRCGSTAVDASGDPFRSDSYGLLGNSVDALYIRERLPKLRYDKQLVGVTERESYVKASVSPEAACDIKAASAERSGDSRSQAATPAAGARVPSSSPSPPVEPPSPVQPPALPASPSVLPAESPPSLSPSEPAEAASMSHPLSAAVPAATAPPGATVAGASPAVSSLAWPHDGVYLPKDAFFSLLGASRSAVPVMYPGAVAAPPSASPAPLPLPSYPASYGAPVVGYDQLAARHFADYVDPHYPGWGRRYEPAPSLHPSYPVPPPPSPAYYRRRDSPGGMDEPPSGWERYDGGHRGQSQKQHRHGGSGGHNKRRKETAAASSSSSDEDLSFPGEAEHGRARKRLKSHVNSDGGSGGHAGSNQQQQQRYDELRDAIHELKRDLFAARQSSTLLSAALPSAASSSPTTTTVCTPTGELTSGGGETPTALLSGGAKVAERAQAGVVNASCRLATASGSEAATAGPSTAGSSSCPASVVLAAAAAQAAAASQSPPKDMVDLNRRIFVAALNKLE

[3] = system: Human betaherpesvirus 5; assay: Concentration required to inhibit human cytomegalovirus HCMV-AD169 in ELISA assay
[4] = target: T1, Capsid scaffolding protein; assay: Inhibition of human cytomegalovirus protease in HCMV pNA assay.; design: species or system Human herpesvirus 5 strain AD169
[5] = system: Vero; assay: Growth inhibition of cytomegalovirus in Vero cells; format: functional, Human betaherpesvirus 5
[6] = system: Human betaherpesvirus 5; assay: Concentration required to inhibit human cytomegalovirus HCMV-AD169 in antiviralplaque reduction assay; format: functional, organism-based
[7] = Concentration of compound required to inhibit elastase
[8] = target: T2, Prothrombin (Homo sapiens, UniProt P00734); assay: Concentration of compound required to inhibit thrombin
[9] = target: T3, Acetylcholinesterase (Homo sapiens, UniProt P22303); assay: Concentration of compound required to inhibit Acetylcholinesterase
T3 sequence (P22303 whole entry): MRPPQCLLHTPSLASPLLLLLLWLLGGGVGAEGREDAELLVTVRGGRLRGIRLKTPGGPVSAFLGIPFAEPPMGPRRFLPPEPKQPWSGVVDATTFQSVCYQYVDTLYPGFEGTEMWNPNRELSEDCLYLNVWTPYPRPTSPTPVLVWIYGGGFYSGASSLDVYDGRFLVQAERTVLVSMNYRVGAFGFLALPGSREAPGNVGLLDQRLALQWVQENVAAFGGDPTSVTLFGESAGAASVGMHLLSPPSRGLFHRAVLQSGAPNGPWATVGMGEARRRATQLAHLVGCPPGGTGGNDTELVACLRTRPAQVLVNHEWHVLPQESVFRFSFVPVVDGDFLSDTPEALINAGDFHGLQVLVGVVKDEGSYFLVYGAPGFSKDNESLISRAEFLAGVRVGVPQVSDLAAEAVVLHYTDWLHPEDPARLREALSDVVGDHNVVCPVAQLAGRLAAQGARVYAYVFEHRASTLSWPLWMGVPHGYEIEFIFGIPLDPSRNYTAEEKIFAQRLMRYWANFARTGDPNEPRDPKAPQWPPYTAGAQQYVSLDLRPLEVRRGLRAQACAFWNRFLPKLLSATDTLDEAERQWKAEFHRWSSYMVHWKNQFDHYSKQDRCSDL

[10] = system: Human betaherpesvirus 5; assay: Concentration required to inhibit human cytomegalovirus HCMV-AD169 in ELISA assay; remark: listed apart in the source
[11] = Steady state distribution value in guinea pig; format: ADME, organism-based, Cavia porcellus; details: in vivo, read-out: Vdss
Summary of the method: (§1)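 Guinea-pig pharmacokinetics after intravenous dosing, with plasma clearance, volume of distribution and half-life. Drug levels were also measured in brain and vitreous humor.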

[12] = T 1/2 in guinea pig; format: ADME, organism-based, Cavia porcellus; details: in vivo; summary of the method: as §1
[13] = Clearance value in dog; format: ADME, organism-based, Canis lupus familiaris; details: in vivo
Summary of the method: (§2)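 Dog pharmacokinetics after intravenous administration, with plasma clearance, volume of distribution and half-life derived from plasma drug levels.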

[14] = species on record: Canis familiaris; assay: AUC 0-t in dog; format: ADME, organism-based, Canis lupus familiaris, Plasma; details: in vivo
[15] = target: T3, Acetylcholinesterase; assay: Concentration required to inhibit Acetylcholinesterase
[16] = T 1/2 in dog; format: ADME, organism-based, Canis lupus familiaris; details: in vivo; summary of the method: as §2
[17] = C max in dog; format: ADME, organism-based, Canis lupus familiaris; details: in vivo
[18] = Bioavailability in dog; format: ADME, organism-based, Canis lupus familiaris; details: in vivo
Summary of the method: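 Oral bioavailability in dog, set against intravenous administration in the same study.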

[19] = T max in guinea pig; format: ADME, organism-based, Cavia porcellus; details: in vivo
[20] = species on record: Cavia porcellus; assay: AUC 0-inf in guinea pig; format: ADME, organism-based, Plasma; design: time infinity; details: in vivo
[21] = species on record: Canis familiaris; assay: AUC 0-inf in dog; format: ADME, organism-based, Canis lupus familiaris, Plasma; design: time infinity; details: in vivo
[22] = target: T2, Prothrombin; assay: Concentration required to inhibit thrombin
[23] = C max in guinea pig; format: ADME, organism-based, Cavia porcellus; details: in vivo
[24] = Concentration required to inhibit elastase
[25] = Steady state distribution value in dog; format: ADME, organism-based, Canis lupus familiaris; details: in vivo, read-out: Vdss; summary of the method: as §2
[26] = Clearance value in guinea pig; format: ADME, organism-based, Cavia porcellus; details: in vivo; summary of the method: as §1
[27] = T max in dog; format: ADME, organism-based, Canis lupus familiaris; details: in vivo
[28] = species on record: Cavia porcellus; assay: AUC 0-t in guinea pig; format: ADME, organism-based, Plasma; details: in vivo

SMILES	half-life [1]	Ki [2]	IC50 [3]	IC50 [4]	CCID50 [5]	IC50 [6]	also measured
CC(C)c1ccc(NC(=O)N2CCC[C@H]2C(=O)N2CC[C@H]3[C@H]2[C@H](C)C(=O)N3c2nc3ccc(OC(F)(F)F)cc3s2)cc1	11 h	20 nM	5300 nM	460 nM	>500 µM	–	–
CC(C)c1ccc(NC(=O)N2CCC[C@H]2C(=O)N2CC[C@H]3[C@H]2[C@H](C)C(=O)N3c2nc3ccc(F)cc3s2)cc1	> 24 h	–	–	360 nM	298 µM	12300 nM	–
CC(C)c1ccc(NC(=O)N2CCC[C@H]2C(=O)N2CC[C@H]3[C@H]2[C@H](C)C(=O)N3C(=O)[C@@H]2[C@H](C)[C@@H]2C)cc1	6 h	16 nM	–	300 nM	219 µM	–	IC50 [7]: > 10000 nM; IC50 [8]: > 200000 nM; IC50 [9]: > 100000 nM; IC50 [10]: 10000 nM
CC(C)c1ccc(NC(=O)N2CCC[C@H]2C(=O)N2CC[C@H]3[C@H]2[C@H](C)C(=O)N3C(=O)C2C(C)(C)C2(C)C)cc1	16 h	–	–	> 20000 nM	38 µM	> 35000 nM	–
CC(C)c1ccc(NC(=O)N2CCC[C@H]2C(=O)N2CC[C@H]3[C@H]2[C@H](C)C(=O)N3c2nc3cccnc3s2)cc1	8 h	21 nM	3600 nM	290 nM	<31 µM	–	–
CC(C)c1ccc(NC(=O)N2CCC[C@H]2C(=O)N2CC[C@H]3[C@H]2[C@H](C)C(=O)N3c2nccs2)cc1	> 24 h	446 nM	–	1500 nM	280 µM	> 30000 nM	–
CCOC(=O)c1ccc2nc(N3C(=O)[C@@H](C)[C@@H]4[C@@H]3CCN4C(=O)[C@@H]3CCCN3C(=O)Nc3ccc(C(C)C)cc3)sc2c1	9 h	7.4 nM	5100 nM	350 nM	>500 µM	–	–
CC(C)c1ccc(NC(=O)N2CCC[C@H]2C(=O)N2CC[C@H]3[C@H]2[C@H](C)C(=O)N3c2nc3ccc([N+](=O)[O-])cc3s2)cc1	24 h	25 nM	–	390 nM	128 µM	8700 nM	–
CC(C)c1ccc(NC(=O)N2CCC[C@H]2C(=O)N2CC[C@H]3[C@H]2[C@H](C)C(=O)N3c2nc3ccc(CO)cc3s2)cc1	> 20 h	40 nM	520 nM	310 nM	125 µM	–	–
CC(C)c1ccc(NC(=O)N2CCC[C@H]2C(=O)N2CC[C@H]3[C@H]2[C@H](C)C(=O)N3C(=O)C2CC2)cc1	0.5 h	2 nM	31000 nM	200 nM	274 µM	–	–
COc1ccc2nc(N3C(=O)[C@@H](C)[C@@H]4[C@@H]3CCN4C(=O)[C@@H]3CCCN3C(=O)Nc3ccc(C(C)C)cc3)sc2n1	9 h	–	–	870 nM	>500 µM	31000 nM	–
CC(C)c1ccc(NC(=O)N2CCC[C@H]2C(=O)N2CC[C@H]3[C@H]2[C@H](C)C(=O)N3c2nc3ccccc3s2)cc1	> 24 h	10 nM	–	180 nM	>500 µM	5000 nM	Vd [11]: 1.6 L/kg; half-life [12]: 1 h; clearance [13]: 8 mL/min/kg; AUC 0-t [14]: 9660 ng/mL/h; IC50 [15]: > 100000 nM; half-life [16]: 1.5 h; Cmax [17]: 5480 ng/mL; bioavailability [18]: 29%; Tmax [19]: 4.8 min; AUC 0-infinity [20]: 2230 ng/mL/h; AUC 0-infinity [21]: 9750 ng/mL/h; IC50 [22]: > 200000 nM; Cmax [23]: 32000 ng/mL; IC50 [24]: > 10000 nM; Vd [25]: 0.8 L/kg; clearance [26]: 60 mL/min/kg; Tmax [27]: 4.8 min; AUC 0-t [28]: 2210 ng/mL/h
